In assay [1] the target is Neuropilin-1 (Homo sapiens) (UniProt O14786). Briefly: SPR. The following applies: cited from earlier work.
For assay [2], the system named is neuropilin-1. The following applies: cited from earlier work.
The subject of assay [3] is axon. As to conditions: cited from earlier work.
For assay [4], the target named is T1, neuropilin-2 (Homo sapiens, UniProt O60462).
T1 sequence (O60462 276-595 limits assumed): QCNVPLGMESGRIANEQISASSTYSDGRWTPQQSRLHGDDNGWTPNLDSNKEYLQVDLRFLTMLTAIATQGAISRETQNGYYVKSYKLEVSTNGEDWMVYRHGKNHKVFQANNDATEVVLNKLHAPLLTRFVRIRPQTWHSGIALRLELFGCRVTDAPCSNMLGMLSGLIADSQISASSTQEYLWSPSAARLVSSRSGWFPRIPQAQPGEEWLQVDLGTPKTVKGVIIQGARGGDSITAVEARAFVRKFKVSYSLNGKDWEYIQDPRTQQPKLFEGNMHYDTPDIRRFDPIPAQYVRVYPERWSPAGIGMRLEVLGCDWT
Briefly: Sedimentation velocity analytical ultracentrifugation with neuropilin-2. It counts as binding. A digest of the protocol:
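Sedimentation velocity was run at 4°C and 40,000 rpm in 10 mM Tris pH 7.5, 150 mM NaCl, 1 mM sodium azide. Human neuropilin-2 b1b2 was held at 8 μM. The oxidised dimeric C-terminal Sema3F peptide was added at 2.5X molar excess. Absorbance was read at 280 nm. Sedimentation coefficient distributions (0.1–6 s) were fit to numerical Lamm equation solutions, using calculated buffer density, viscosity and partial specific volumes.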

Assay [5] concerns the target T2, neuropilin-1 (Homo sapiens, UniProt O14786).
T2 sequence (O14786 273-586 limits assumed): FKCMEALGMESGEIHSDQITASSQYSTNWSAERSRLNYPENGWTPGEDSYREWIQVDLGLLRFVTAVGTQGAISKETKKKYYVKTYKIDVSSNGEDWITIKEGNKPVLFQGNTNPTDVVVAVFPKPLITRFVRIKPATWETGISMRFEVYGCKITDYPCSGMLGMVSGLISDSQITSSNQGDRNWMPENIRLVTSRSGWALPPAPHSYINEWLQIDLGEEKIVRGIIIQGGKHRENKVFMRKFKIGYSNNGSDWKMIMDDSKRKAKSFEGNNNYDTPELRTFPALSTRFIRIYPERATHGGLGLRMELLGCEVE
The assay is classed as binding.

Assay [6] addresses T3, core ligand binding region (b1b2) of human neuropilin-2 (human, UniProt O60462 277-592).
T3 sequence (looked up): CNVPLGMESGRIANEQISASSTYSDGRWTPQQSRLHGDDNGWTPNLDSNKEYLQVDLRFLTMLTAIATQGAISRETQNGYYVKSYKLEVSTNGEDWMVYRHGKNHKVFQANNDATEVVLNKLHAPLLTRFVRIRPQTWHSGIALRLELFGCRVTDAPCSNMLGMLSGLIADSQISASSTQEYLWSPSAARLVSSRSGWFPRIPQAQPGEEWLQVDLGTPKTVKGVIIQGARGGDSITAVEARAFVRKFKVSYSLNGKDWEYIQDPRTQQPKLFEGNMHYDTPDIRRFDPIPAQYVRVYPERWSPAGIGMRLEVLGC
Briefly: AUC.

In assay [7] the target is core ligand binding region (b1b2) of human neuropilin-1 (human) (UniProt O14786). Briefly: plate-based inhibition assay.
The target is the same in assay [8]. Briefly: plate-based inhibition assay. This is another data set of the same source.
The subject of assay [9] is furin. Briefly: Furin processing of Sema3F C-terminus. It counts as cell-based. The following applies: C-terminal Hgh fusion, western blot. Put shortly: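 The C-terminal neuropilin-binding region of human Sema3F (residues 605-785) was fused to human growth hormone. Cells were kept in α-MEM with 5% FBS, moved at 80% confluence to serum-free Hybridoma-SFM, and PEI-transfected with 1 μg DNA/mL at a 3:1 PEI:DNA ratio. Hosts were CHO, furin-deficient FD11, furin-overexpressing CHO, and COS-7 with or without furin inhibitors. Media were western-blotted with anti-Hgh polyclonal (1:10,000) and HRP anti-rabbit (1:20,000) antibodies, then chemiluminescence.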

Like-named read-outs stand apart in the source and are kept apart here. Where a SMILES comes first, the peptide text is derived from it. Where no end group is shown, it is not given here.

core ligand binding region (b1b2) of human neuropilin-1 (human), sequence (O14786 22-923): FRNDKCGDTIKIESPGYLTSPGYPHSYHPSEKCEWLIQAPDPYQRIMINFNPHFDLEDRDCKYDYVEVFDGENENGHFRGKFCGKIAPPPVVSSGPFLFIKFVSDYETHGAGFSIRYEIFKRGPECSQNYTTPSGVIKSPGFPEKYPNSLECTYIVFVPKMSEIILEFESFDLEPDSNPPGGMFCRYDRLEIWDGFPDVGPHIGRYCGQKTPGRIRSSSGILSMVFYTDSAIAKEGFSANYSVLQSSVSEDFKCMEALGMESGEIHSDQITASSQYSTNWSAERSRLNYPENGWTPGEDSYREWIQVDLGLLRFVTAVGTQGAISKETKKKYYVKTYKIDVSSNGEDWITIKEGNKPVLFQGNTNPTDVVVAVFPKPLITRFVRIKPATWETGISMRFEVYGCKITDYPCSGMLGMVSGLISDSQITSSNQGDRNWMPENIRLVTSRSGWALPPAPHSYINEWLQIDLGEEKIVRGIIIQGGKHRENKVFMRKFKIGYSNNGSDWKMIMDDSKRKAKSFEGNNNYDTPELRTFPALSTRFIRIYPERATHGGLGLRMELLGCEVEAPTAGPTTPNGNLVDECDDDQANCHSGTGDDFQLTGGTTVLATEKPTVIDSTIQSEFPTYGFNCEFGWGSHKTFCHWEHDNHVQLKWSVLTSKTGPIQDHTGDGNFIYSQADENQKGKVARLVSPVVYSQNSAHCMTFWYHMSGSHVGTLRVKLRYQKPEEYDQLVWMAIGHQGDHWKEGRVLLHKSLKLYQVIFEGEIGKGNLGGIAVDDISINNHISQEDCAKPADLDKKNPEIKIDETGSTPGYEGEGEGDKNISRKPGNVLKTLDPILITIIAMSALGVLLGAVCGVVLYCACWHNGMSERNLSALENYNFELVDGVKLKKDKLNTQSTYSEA
Neuropilin-1 (Homo sapiens), sequence (O14786 22-923): as above

Consider VEGF (from UniProt P15692), for which the Kd in [1] was 2 µM.
On to VEGF, for which the “increase in apparent affinity of VEGF with four fold higher neuropilin density” value in assay [2] was “twenty”. The “effect on semaphorin mediated growth cone collapse” value in [3] is given as “directly antagonize semaphorin mediated growth cone collapse”.
Consider “GLIHQYCQGYWRHVPPSPREAPGAPRSPEPDQKKPRNRRHHPPDT (disulfide (positions not given here)) [C-Sema]”, for which, in assay [4] (neuropilin-2 8 μM + C-Sema 2.5X molar excess, free C-Sema), the “% of species, peak a” value is given as 32%. In addition, in assay [4] (neuropilin-2 8 μM + C-Sema 2.5X molar excess, free C-Sema (expected 10.7 kDa)), the “c(M), peak a” value worked out at 11.1 ± 0.6 kDa. In assay [4] (neuropilin-2 8 μM + C-Sema 2.5X molar excess, neuropilin-2 dimer), the “% of species, peak c” value is 4%. Further, the “% of species, peak b” value in assay [4] (neuropilin-2 8 μM + C-Sema 2.5X molar excess, neuropilin-2 monomer) is 58%. In addition, the “interaction with neuropilin-2 by sedimentation velocity” value in assay [4] (neuropilin-2 8 μM, peptide 2.5X molar excess) is reported as “no significant interaction with neuropilin-2”.
With `CC(C)C[C@H](NC(=O)[C@H](Cc1c[nH]c2ccccc12)NC(=O)[C@@H](NC(=O)[C@H](C)N)[C@@H](C)O)C(=O)N1CCC[C@H]1C(=O)N1CCC[C@H]1C(=O)N[C@@H](CCCNC(=N)N)C(=O)O` [ATWLPPR] (H-ATWLPPR-OH), it took 10.5 ± 2 µM to reach half-maximal inhibition in assay [5] (IC50).

B1: Neuropilin-2: core ligand binding region (b1b2) of human neuropilin-2 (protein)
chain: CNVPLGMESGRIANEQISASSTYSDGRWTPQQSRLHGDDNGWTPNLDSNKEYLQVDLRFLTMLTAIATQGAISRETQNGYYVKSYKLEVSTNGEDWMVYRHGKNHKVFQANNDATEVVLNKLHAPLLTRFVRIRPQTWHSGIALRLELFGCRVTDAPCSNMLGMLSGLIADSQISASSTQEYLWSPSAARLVSSRSGWFPRIPQAQPGEEWLQVDLGTPKTVKGVIIQGARGGDSITAVEARAFVRKFKVSYSLNGKDWEYIQDPRTQQPKLFEGNMHYDTPDIRRFDPIPAQYVRVYPERWSPAGIGMRLEVLGC
B1: in assay [4] (neuropilin-2 alone, 8 μM, dimer), the “% of species, peak b” value amounted to 3%. Besides, in assay [4] (neuropilin-2 alone, 8 μM, dimer (expected 76.8 kDa)), the “c(M), peak b” value was found to be 74.3 ± 3.0 kDa. In addition, the “s20,w, peak b” value in assay [4] (neuropilin-2 alone, 8 μM, dimer, 4°C, 10 mM Tris pH 7.5, 150 mM NaCl) was found to be 4.73 S. Moreover, the “% of species, peak a” value in [4] (neuropilin-2 alone, 8 μM, monomer) is 97%. For the same molecule, the “c(M), peak a” value in [4] (neuropilin-2 alone, 8 μM, monomer (expected 38.4 kDa)) is listed as 37.9 ± 1.9 kDa; in assay [4] (neuropilin-2 alone, 8 μM, monomer (expected 38.4 kDa), listed as neuropilin-2), 37.9 kDa. In addition, the “s20,w, peak a” value in assay [4] (neuropilin-2 alone, 8 μM, monomer, 4°C, 10 mM Tris pH 7.5, 150 mM NaCl) is on record as 3.03 S.
Turning to GLIHQYCQGYWRHVPPSPREAPGAPRSPEPQDQKKPRNRR (also: disulfide-linked dimer (interchain disulfide)), the “stoichiometry N” value in assay [6] was 1 neuropilin-2:C-furSema. Also, the IC50 was determined as 0.046 µM in [7] and 0.045 µM in assay [8].

B2: Sema3F (Ig-basic): C-terminal neuropilin binding region of human Sema3F (residues 605-785) with C-terminal human growth hormone fusion (protein)
chain: ANKNAVESVQYGVAGSAAFLECQPRSPQATVKWLFQRDPGDRRREIRAEDRFLRTEQGLLLRALQLSDRGLYSCTATENNFKHVVTRVQLHVLGRDAVHAALFPPLSMSAPPPPGAGPPTPPYQELAQLLAQPEVGLIHQYCQGYWRHVPPSPREAPGAPRSPEPQDQKKPRNRR
modifications: left off: Human Growth Hormone (Hgh), N-terminal, kept
Turning to B2, the “processing state of Sema3F” value is “only the processed form” in assay [9] (CHO cells overexpressing furin); “nearly completely processed” in assay [9] (COS-7 cells, no furin inhibitor); “solely the unprocessed form” in assay [9] (FD11 CHO cells lacking furin activity); “a mixture of processed and unprocessed forms” in assay [9] (wild-type CHO cells). The “proteolytic processing of Sema3F (fraction processed)” value in assay [9] (Cos7 cells, no furin inhibitor) is greater than 95%.

The values above are taken from article PMC2868107 (Biochemistry, 2010).
